Assay outcomes as filed in PubChem.
BAP1 inh – blocks human BAP1 ubiquitin-AMC hydrolysis | recombinant BAP1, Ub-AMC hydrolysis fluorescence kinetic; stronger effect = lower value | calls only at 20 µM | 72,000 compounds, 0.48% hits;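 active = activity remaining at or below 50% of control, provided the compound also passes the data quality filters; inactive = the rest, including low values that fail the filters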;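 also: 100% = DMSO wells rate and 0% = substrate alone blank rate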
Hsp90 block – displaces geldanamycin probe from tumor Hsp90; P07900; NCI-N417 lysate Hsp90, Cy3B-geldanamycin FP displacement; inhibition, % at 30 µM; 64,000 compounds, 0.35% hits; AID 429;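 active = inhibition above 50%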;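 also: 0% = tracer plus lysate wells and 100% = tracer alone without lysate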
M1 ag – agonists of M1 muscarinic receptor | CHO-M1 cells, Fluo-4 calcium fluorescence, agonist mode; stronger effect = higher value | 64,000 compounds, 3% hits | B-score at 10 µM;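 active = fluorescence rise, raw or as B-score row- and column-corrected plate score, outside the 99.7% band of its plate's samples, either direction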
E coli WT exp – growth inhibitors of E. coli BW25113 wild type; OD600 absorbance; growth inhibition, % at 100 µM; 98,000 compounds, 0.15% hits; AID 710;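 active = growth inhibition above about 50% at one test dose, limit read from the data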;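 also: growth measured after 20 h incubation at 37 °C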
Ecoli tolC – blocks growth of E. coli BW25113 tolC mutant | OD615 | 65,000 compounds, 2.2% hits | AID 573 | growth inhibition, % at 10 µM (by protocol);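 active = growth inhibition at or above a cutoff equal to the mean over every tested compound plus 3 SD, cut at about 60% in these data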;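 also: growth measured after 20 h incubation at 37 °C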
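Assay system: tolC-deleted E. coli BW25113. Medium: kanamycin-containing LB broth (50 µg/mL). Dosing: 10 µM final, single dose. Timing: bacterial growth with compound for 20 h at 37 °C. Detection: A615 absorbance measurement. Read-out basis: growth inhibition in percent.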
M1 antagonist – blocks the rat M1 muscarinic receptor response to acetylcholine | P08482 | CHO-M1 cells, Fluo-4 calcium, ACh EC80 antagonist mode; stronger effect = lower value | B-score at 10 µM | 64,000 compounds, 3.4% hits;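 active = calcium fluorescence response, raw or row-and-column corrected B-score, differing from the plate sample mean either way at a set confidence level, mostly lower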
Target sequence (P08482 whole entry, looked up): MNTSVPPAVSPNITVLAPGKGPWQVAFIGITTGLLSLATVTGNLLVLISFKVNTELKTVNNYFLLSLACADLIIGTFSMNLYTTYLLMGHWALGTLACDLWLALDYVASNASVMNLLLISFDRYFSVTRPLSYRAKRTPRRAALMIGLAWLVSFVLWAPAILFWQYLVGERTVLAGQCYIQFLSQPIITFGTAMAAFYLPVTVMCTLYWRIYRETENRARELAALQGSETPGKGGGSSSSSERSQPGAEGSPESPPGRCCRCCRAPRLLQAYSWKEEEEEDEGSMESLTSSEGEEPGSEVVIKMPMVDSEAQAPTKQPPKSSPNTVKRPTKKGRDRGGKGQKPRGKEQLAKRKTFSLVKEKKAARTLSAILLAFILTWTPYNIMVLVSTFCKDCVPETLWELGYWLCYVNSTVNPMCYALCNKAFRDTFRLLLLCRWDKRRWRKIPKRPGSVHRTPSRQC
* hit, by the source's call; i = inactive; . = no result given; + = active, no number. Shown are actives, neighbours in structure and some others; about 5.1% of the full set was active somewhere.

SMILES	BAP1 inh	Hsp90 block	M1 ag	E coli WT exp	Ecoli tolC	M1 antagonist
COc1cccc(-c2cc(C(=O)N3C(C)CCCC3C)no2)c1 (stereo not given)	i	1	-0.054	-1	68*	-0.81
Cc1onc(-c2ccccc2Cl)c1C(=O)Nc1sc2c(c1C#N)CCC2	i	-11	-0.68	-19	83*	-0.25
CC(C)c1nc2oc3c(NCc4ccccn4)ncnc3c2c2c1COC(C)(C)C2	i	1	4.6*	.	.	0.42
Cc1ccc(Nc2cc(C)nn2-c2nc(C)cc(=O)[nH]2)cc1	i	-1	0.59	77*	100*	-0.0025
COc1ccc(-c2nnc3ccc(SCC(N)=O)nn23)cc1OC	i	3	-0.78	1	-11	1.1
COC(=O)c1c(NC(=O)CCc2ccc(C)o2)sc(C)c1C	.	-13	-1.6	1	61*	-0.08
CC1=C(C(=O)OC2CCCCC2)C(c2cccc(O)c2)NC(=O)N1 (stereo not given)	i	.	.	.	.	.
CCSc1nc(N)c2c3c(sc2n1)CCCC3	i	.	.	.	.	.
CCCOC(=O)C1=C(C)NC2=C(C(=O)CCC2)C1c1ccccc1OCc1ccccc1 (stereo not given)	i	.	.	.	.	.
COc1cc(OC)c(C2CC(=O)N3CN(C)CSC3=C2C#N)cc1OC (stereo not given)	i	-2	-0.56	-4	-9	0.66*
CC1=C(C(=O)OCc2ccc(C)cc2)C(c2ccc(O)cc2)NC(=O)N1 (stereo not given)	i	.	.	.	.	.
COC(=O)c1c(NC(=O)c2cccnc2)sc2c1CCC2	i	.	.	.	.	.
Cc1nnc(SC(=O)N2c3ccccc3Sc3ccccc32)s1	i	0	-0.78	-10	69*	-1.6
Clc1ccc(OCCn2ccnc2)c2ccccc12	i	-2	0.017	64*	100*	-0.16
Nc1c(C(=O)c2cccs2)oc2ccccc12	i	0	-0.35	1	-6	0.04
Cc1c(C(=O)N2CCCCC2)oc2ccc(S(=O)(=O)N3CC(C)CC(C)C3)cc12 (stereo not given)	i	0	2	2	91*	-0.98
CC1(C)CC(NCC(=O)N2c3ccccc3Sc3ccc(Cl)cc32)CC(C)(C)N1	i	.	.	.	.	.
CCC(=O)N1CCc2cc(S(=O)(=O)Nc3ccc4c(c3)OCCO4)ccc21	i	-2	.	-4	-5	.
O=C(CNCCC1=CCCCC1)Nc1ccccc1N1CCCCC1	i	-1	0.91	10	100*	-0.0017
COC(=O)c1ccc(C(=O)OC)c(NC(=O)CCc2ccc(C)o2)c1	i	-13	-0.43	-4	2	-0.27
CCOC(=O)c1ccccc1NC(=O)C(C)Oc1ccccc1 (stereo not given)	i	0	-6.6e-05	13	69*	-0.32
O=C(CN1CCN(c2nc3ccc([N+](=O)[O-])cc3s2)CC1)Nc1ccc(Br)cc1	i	.	.	.	.	.
CC1(C)Cc2ccccc2-c2nnc(SCC(=O)N3CCN(c4ccccc4)CC3)n21	i	1	3.3*	-4	20	-0.5
CCC(C(=O)Nc1ccccc1OC)n1c(C(=O)OC)cc2ccsc21 (stereo not given)	i	-4	-0.22	-21	71*	0.12
COc1ccc(C(=O)Nc2ccc(S(=O)(=O)Nc3nccnc3OC)cc2)cc1OC	i	-5	25*	-5	-9	-19*
SMILES	BAP1 inh	Hsp90 block	M1 ag	E coli WT exp	Ecoli tolC	M1 antagonist
Cc1cccc(-n2ncc3c(N4CC(C)CC(C)C4)ncnc32)c1 (stereo not given)	i	-2	-1.6	1	63*	-0.54
O=c1n(Cc2ccccc2)c2cc(Cl)cnc2n1Cc1ccccc1	i	-1	-0.14	0	89*	-0.3
Cc1cc(NC(=O)CS(=O)(=O)c2cn(Cc3cccc(F)c3)c3ccccc23)no1	i	11	1.7	-14	24	3.6*
c1ccc(-c2noc(-c3cccc4ccccc34)n2)cc1	.	-4	-2.3	2	70*	0.82
O=C(Nc1ccccc1-c1nc2ccccc2s1)c1cccc2ccccc12	i	.	.	.	.	.
COc1ccc(C(C[N+](=O)[O-])c2c(-c3ccccc3)n(C)c3ccccc23)cc1 (stereo not given)	i	.	.	.	.	.
CC(C)n1c(C(=O)OCC(=O)NCc2ccc3c(c2)OCO3)cc2sccc21	.	.	4.4	-21	58	-0.78
Cc1sc(N=Cc2c(O)ccc3ccccc23)c(C#N)c1C	i	.	.	.	.	.
N#CCSc1nc2c(c(C3CC=CCC3)c1C#N)CCC2 (stereo not given)	i	-4	0.063	-9	67*	-0.23
CCOC(=O)N1CCC(NCCNC(=O)c2ccccc2)CC1	i	-2	.	1	-15	.
